Measured values taken from PubChem BioAssay.
Some of the results follow. Records with an inconclusive call do not appear. Unmarked numbers belong to inactive results. Active and inactive are the calls of the source.

What was measured:
[1] = target: Solute carrier family 12 member 5 (Homo sapiens) (UniProt Q9H2X9); assay: KCC2 modulators in sodium-free buffer, confirmation, cell-based, HEK293 KCC2, thallium flux, secondary assay (AID 1713;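 active means thallium flux slope above the same plate's solvent-only control mean plus 3 SD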); conditions: FluoZin2 fluorescence, at 10 µM, active compounds read high
Sequence of Solute carrier family 12 member 5 (Homo sapiens) (Q9H2X9 whole entry, looked up): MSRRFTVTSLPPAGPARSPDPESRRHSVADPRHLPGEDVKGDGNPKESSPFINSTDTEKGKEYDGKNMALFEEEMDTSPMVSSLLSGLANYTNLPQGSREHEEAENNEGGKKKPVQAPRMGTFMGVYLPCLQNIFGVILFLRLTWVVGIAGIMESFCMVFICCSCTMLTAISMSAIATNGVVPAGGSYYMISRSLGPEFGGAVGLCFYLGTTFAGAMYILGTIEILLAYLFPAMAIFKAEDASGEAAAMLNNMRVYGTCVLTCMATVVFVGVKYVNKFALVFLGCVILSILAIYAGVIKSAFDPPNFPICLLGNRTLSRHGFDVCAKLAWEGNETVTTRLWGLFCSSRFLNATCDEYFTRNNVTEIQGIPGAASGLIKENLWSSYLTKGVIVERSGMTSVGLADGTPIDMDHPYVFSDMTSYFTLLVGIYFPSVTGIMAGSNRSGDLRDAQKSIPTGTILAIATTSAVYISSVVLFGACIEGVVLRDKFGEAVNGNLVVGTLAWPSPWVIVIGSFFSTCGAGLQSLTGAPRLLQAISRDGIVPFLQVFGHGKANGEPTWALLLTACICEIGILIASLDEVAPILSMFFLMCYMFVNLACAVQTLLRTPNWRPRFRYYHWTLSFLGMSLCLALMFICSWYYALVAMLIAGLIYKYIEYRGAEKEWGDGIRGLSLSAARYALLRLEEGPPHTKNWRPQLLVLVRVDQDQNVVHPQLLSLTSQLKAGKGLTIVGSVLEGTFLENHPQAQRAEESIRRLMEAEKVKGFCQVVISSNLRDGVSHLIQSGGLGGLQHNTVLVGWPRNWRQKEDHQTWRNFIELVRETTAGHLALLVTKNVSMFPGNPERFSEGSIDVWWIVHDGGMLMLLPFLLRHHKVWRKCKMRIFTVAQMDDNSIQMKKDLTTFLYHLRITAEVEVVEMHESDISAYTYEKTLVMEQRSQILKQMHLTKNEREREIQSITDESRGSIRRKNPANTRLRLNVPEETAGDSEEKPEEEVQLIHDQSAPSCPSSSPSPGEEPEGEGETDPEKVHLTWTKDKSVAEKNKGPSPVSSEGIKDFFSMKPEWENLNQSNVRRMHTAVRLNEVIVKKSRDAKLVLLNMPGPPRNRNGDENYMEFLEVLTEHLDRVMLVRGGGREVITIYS
Outline: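 Test system: KCC2-expressing HEK cells. Medium: Sodium-free N-methylglucamine chloride buffer. Schedule: dye loading 48 min. Technique: kinetic thallium-flux fluorescence imaging.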

PubChem AID 1714 = conditions: HEK293-KCC2 + bumetanide/ouabain, thallium flux FluoZin2; at 10 µM; active compounds read high
Outline: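 Test system – KCC2-expressing HEK cells · Medium – HBSS-HEPES with ouabain and bumetanide · Reagent – thallium stimulus · Dosing – 10 µM single dose · Times – 48 min dye loading · Technique – kinetic FluoZin2 fluorescence, ex 480/em 540 nm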

[2] = target: Solute carrier family 12 member 5 (Homo sapiens) (UniProt Q9H2X9); assay: KCC2 modulators without ouabain present, confirmation, cell-based, HEK293 KCC2, thallium flux, FluoZin2, secondary assay 2 (AID 1715); conditions: HEK293-KCC2, thallium flux FluoZin2 fluorescence; at 10 µM; actives lie on both sides; F/F0 rise rate, 10–20 s post-thallium;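 further: raw slope with 0.1% DMSO as baseline and bumetanide as block control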
[3] = thallium flux modulation in parental HEK cells, confirmation, counter-screen for KCC2 modulator project, cell-based, counterscreen 1 (AID 1716;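 active means thallium flux rate significantly above the same plate's solvent-only control wells, beyond their mean plus 3 SD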); conditions: HEK293 parental cells, thallium flux FluoZin2, ouabain; at 10 µM; baseline-ratio fluorescence slope, 10–20 s after thallium
[4] = target: Solute carrier family 12 member 5 (Homo sapiens) (UniProt Q9H2X9); assay: KCC2 inhibitors and activators, ouabain retest, confirmation, HEK-KCC2 cells (AID 1717;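 active means thallium flux slope beyond 3 SD from same-plate DMSO control mean in most replicates, usually higher, sometimes lower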;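 further: slope of initial-normalized fluorescence between seconds 10 and 20 after thallium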); conditions: HEK293-KCC2, thallium flux FluoZin2 fluorescence, at 10 µM, bidirectional: low = inhibitor, high = activator
[5] = native HEK Tl+ uptake effects, second counter-screen – HEK cells, counterscreen 2, counter-screen for KCC2 modulator project, confirmation (AID 1718;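 active means thallium flux slope above the same plate's solvent-control mean plus 3 SD in both duplicate wells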;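 further: run without ouabain in cells lacking the KCC2 cotransporter; slope of fluorescence scaled to its starting value between 10 and 20 s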); conditions: HEK293 parental, thallium flux FluoZin-2 fluorescence slope; at 10 µM
Outline: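 Read-out: thallium influx rate; assay system: parental HEK cells; replication: slope calculated separately for each replicate well; signal: FluoZin2-AM fluorescence (0.5 µM), ex 480 nm, em 540 nm, kinetic 1 Hz; benchmarks: bumetanide 2 mM; schedule: overnight cell culture at 37 °C, 48 min dye loading, compound before thallium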

Row | SMILES | normalised thallium flux (F/F0 slope) [1] | normalized thallium flux (PubChem AID 1714) | normalized thallium flux [2] | thallium flux rate (normalised fluorescence) [3] | raw Tl+ flux slope (below DMSO = inhibition, above = activation) [4] | thallium flux slope [5]
1 | Cc1ccccc1N/N=C/c1ccc(N2CCOCC2)cc1 | 0.0119 (active) | 0.00874 (active) | 0.0362 | 0.00826 | 0.0234 | 
2 | CN(C)S(=O)(=O)c1cccc(NC(=S)N/N=C/C(=O)c2ccccc2)c1 | 0.014 (active) | 0.0308 (active) | 0.0323 | 0.0158 (active) | 0.0279 | 0.0129 (active)
3 | COc1ccccc1/C=C/C=N/n1c(-c2ccc(Cl)cc2Cl)n[nH]c1=S | 0.0112 | 0.0155 (active) | 0.0312 | 0.0105 (active) | 0.0229 | 0.011
4 | C=CCNC(=S)N/N=C/c1ccc(C)s1 | 0.0134 (active) | 0.0311 (active) | 0.0287 | 0.0119 (active) | 0.0521 (active) | 
5 | Cc1cc(C)nc(SC(C)C(=O)N/N=C/c2cccs2)n1 (configuration not stated) | 0.00759 | 0.00586 | 0.0302 | 0.00741 | 0.0216 | 0.00957
6 | NC(=O)NC(=O)CSc1nc2cc([N+](=O)[O-])ccc2n1-c1cccc(C(F)(F)F)c1 | 0.00549 | 0.0122 (active) | 0.0326 | 0.0113 (active) |  | 
7 | CCCn1c(=S)[nH]c2ccc(C(F)(F)F)cc21 | 0.00727 | 0.0987 (active) | 0.0617 (active) | 0.0842 (active) | 0.0775 (active) | 0.0576 (active)
8 | COc1ccc(CN2CCCCC2C)cc1OC (configuration not stated) | 0.00901 | 0.00633 | 0.0321 | 0.00759 | 0.0191 | 0.011
9 | Cc1c(NC(=O)CSc2cccc3cccnc23)c(=O)n(-c2ccccc2)n1C | 0.0141 (active) | 0.0374 (active) | 0.0314 | 0.0256 (active) | 0.0324 (active) | 
10 | Cc1nnc(SC(C(=O)Nc2cc(Cl)cc(Cl)c2)c2ccccc2)[nH]c1=O (configuration not stated) | 0.00885 | 0.00559 | 0.0302 | 0.00486 (active) | 0.0159 (active) | 
11 | Cc1ccc(/C=N/NC(=S)NC2CCCCC2)o1 | 0.0109 | 0.0268 (active) | 0.0327 | 0.0111 (active) | 0.0502 (active) | 
12 | CCc1ccc2nc3sc(C(=O)Nc4nnc(CC)s4)c(N)c3cc2c1 | 0.00632 | 0.000813 (active) | 0.0241 (active) | 0.00534 (active) | 0.0132 (active) | 
13 | Cc1cs/c(=N\N=C\c2ccc(O)cc2)n1Cc1ccco1 | 0.00586 | 0.00375 | 0.0253 (active) | 0.00654 | 0.0162 | 0.0101
14 | CNC(=O)/C(=C\C=C\c1ccccc1)NC(=O)c1ccc([N+](=O)[O-])cc1 | 0.00733 | 0.00498 | 0.0219 (active) | 0.00796 | 0.0141 (active) | 0.0103
15 | Cc1ccc(OCC(=O)NNC(=S)NCc2ccccc2)cc1 | 0.00584 | 0.0196 (active) | 0.0307 | 0.0156 (active) | 0.0206 | 0.0162 (active)
16 | COc1ccc(NC(=O)COC(=O)c2ccc(NS(=O)(=O)/C=C/c3ccccc3)cc2)cc1 | 0.00992 | 0.00679 | 0.0304 | 0.00722 | 0.0244 | 
17 | O=[N+]([O-])c1c(NCCO)cc(Sc2nc3ccccc3s2)c2nonc12 | 0.0147 (active) | 0.0297 (active) | 0.0332 | 0.0134 (active) | 0.0556 (active) | 0.0128 (active)
18 | O=C(NC(=S)N1CCc2ccccc21)c1ccco1 | 0.00899 (active) | 0.0451 (active) | 0.0395 (active) | 0.0311 (active) | 0.0407 (active) | 0.0243 (active)
19 | Brc1ccc(C2=CC(c3ccco3)n3ncnc3N2)cc1 (configuration not stated) | 0.00373 (active) | 0.00178 (active) | 0.0209 (active) | 0.00407 (active) | 0.00899 (active) | 0.00724 (active)
20 | Oc1c(C=Nc2cccc3nsnc23)ccc2ccccc12 | 0.00934 | 0.00749 | 0.0296 | 0.00781 | 0.0438 | 0.0106
21 | O=C(CCC(=O)OCc1cccc(C(=O)Oc2ccccc2)c1)Nc1cccc2ccccc12 | 0.00618 | 0.00434 | 0.0284 | 0.00695 | 0.0171 | 0.00997
